# In ChEMBL document CHEMBL4613300, “Pharmacophore-Based Virtual Screening for Identification of Negative Modulators of GLI1 as Potential Anticancer Agents” (ACS Med Chem Lett, 2020):
# Activity calls are given as the source filed them. The calls are words filed in the database; no cut-off is given here.
# How the values were obtained:
# [1] = target: T1, Zinc finger protein GLI1 (Mus musculus) (UniProt P47806); assay: Inhibition of GLI1 transcriptional activity in HH-responsive mouse NIH3T3 cells assessed as reduction in SAG-induced luciferase activity at 5 uM incubated for 48 hrs by luciferase reporter gene assay relative to control; type: cell-based
# T1 sequence (whole entry): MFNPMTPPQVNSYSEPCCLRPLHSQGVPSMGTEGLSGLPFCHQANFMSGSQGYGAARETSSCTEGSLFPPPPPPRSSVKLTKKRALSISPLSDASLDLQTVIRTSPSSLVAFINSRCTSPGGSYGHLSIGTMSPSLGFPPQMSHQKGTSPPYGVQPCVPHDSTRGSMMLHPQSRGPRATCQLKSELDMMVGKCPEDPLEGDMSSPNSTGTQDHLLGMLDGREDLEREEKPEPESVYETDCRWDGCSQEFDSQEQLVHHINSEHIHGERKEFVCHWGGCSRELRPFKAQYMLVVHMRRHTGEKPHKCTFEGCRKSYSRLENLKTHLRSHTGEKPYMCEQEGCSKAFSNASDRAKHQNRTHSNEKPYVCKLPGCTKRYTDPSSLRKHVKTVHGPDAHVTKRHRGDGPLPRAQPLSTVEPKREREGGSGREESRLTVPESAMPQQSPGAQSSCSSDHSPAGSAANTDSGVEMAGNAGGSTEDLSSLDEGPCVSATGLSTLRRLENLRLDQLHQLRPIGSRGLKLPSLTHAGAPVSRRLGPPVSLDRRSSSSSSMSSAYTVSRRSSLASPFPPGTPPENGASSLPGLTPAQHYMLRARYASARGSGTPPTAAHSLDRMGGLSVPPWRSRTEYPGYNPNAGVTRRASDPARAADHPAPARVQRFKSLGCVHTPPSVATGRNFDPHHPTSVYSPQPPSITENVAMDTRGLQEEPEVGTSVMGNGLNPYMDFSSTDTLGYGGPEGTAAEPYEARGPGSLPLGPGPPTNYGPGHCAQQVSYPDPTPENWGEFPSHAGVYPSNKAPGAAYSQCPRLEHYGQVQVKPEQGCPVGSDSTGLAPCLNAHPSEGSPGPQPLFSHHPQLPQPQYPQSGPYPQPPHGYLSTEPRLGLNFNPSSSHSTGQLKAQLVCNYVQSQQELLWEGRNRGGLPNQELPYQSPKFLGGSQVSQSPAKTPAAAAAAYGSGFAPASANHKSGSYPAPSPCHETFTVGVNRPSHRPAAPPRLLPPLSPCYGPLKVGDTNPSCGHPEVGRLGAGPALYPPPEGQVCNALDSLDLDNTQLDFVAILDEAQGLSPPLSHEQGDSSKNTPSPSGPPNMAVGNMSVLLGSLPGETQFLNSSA
# Method in brief: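 HH-responsive NIH3T3 cells carrying a GLI-dependent firefly luciferase reporter with renilla control, treated 48 h with 100 nM SAG plus compound (5 μM). Firefly/renilla ratio normalised to SAG-only cells set at 100%, reported as percent inhibition.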
# [2] = target: T1, Zinc finger protein GLI1 (Mus musculus); assay: Inhibition of GLI1 transcriptional activity in HH-responsive mouse NIH3T3 cells assessed as reduction in GLI1 protein expression at 5 uM incubated for 48 hrs in presence of SAG by Western blot analysis; type: cell-based
# Method in brief: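 Murine NIH3T3 cells given 100 nM SAG plus compound (5 μM) or DMSO for 48 h. Endogenous GLI1 protein measured by Western blot with HSP90 as loading control, band quantified against SAG-treated cells.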
# [3] = system: Daoy; assay: Antiproliferative activity against human DaOY cells assessed as reduction in cell viability incubated for 72 hrs by trypan blue or crystal violet staining based assay; type: functional
# [4] = system: A-375; assay: Antiproliferative activity against human A375 cells assessed as reduction in cell viability incubated for 72 hrs by trypan blue or crystal violet staining based assay; type: functional
# [5] = system: MCF-10A; assay: Cytotoxicity against human MCF10A cells assessed as reduction in cell viability incubated for 72 hrs by trypan blue or crystal violet staining based assay
# [6] = target: T2, Zinc finger protein GLI1 (Homo sapiens) (UniProt P08151); assay: Inhibition of GLI1 transcriptional activity in human A375 cells assessed as downregulation of GLI2 mRNA expression at 5 uM incubated for 48 hrs by qPCR analysis; type: cell-based; settings: A-375
# T2 sequence (whole entry): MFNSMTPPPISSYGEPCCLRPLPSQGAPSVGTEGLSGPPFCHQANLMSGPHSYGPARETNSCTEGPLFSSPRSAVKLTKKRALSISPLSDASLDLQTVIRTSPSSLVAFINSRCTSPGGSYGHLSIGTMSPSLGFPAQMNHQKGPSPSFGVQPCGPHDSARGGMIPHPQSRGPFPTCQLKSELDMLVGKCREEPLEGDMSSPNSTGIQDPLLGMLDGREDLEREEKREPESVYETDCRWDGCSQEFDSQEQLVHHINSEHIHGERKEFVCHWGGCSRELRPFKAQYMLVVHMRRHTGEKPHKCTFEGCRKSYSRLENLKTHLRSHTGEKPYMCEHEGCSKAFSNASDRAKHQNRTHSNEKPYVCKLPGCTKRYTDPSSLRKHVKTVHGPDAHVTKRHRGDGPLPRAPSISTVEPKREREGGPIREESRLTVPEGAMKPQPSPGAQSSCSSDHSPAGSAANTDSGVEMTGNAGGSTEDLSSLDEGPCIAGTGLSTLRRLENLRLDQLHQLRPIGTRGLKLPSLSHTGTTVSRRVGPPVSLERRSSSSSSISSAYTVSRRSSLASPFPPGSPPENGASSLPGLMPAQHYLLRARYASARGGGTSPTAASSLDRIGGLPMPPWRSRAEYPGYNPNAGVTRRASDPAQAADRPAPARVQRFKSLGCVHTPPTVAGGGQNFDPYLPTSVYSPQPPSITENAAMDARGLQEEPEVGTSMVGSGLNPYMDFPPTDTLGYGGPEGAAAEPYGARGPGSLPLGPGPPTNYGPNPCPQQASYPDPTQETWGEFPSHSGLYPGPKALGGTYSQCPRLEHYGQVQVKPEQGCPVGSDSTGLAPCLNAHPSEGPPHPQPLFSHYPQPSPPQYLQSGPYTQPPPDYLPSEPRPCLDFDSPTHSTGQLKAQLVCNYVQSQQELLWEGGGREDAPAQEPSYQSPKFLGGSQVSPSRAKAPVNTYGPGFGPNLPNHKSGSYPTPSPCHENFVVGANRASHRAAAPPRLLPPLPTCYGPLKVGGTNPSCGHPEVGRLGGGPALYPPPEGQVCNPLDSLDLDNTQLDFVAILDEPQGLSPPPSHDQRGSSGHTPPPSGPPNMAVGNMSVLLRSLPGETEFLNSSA
# Method in brief: (§1)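 A375 cells treated with compound (5 μM) or DMSO for 48 h. mRNA measured by qPCR as gene/(mean of HPRT and EIF2α) ratio, DMSO control set to 1. Mean ± SD.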
# [7] = target: T2, Zinc finger protein GLI1 (Homo sapiens); assay: Inhibition of GLI1 transcriptional activity in human A375 cells assessed as downregulation of Cyclin D1 mRNA expression at 5 uM incubated for 48 hrs by qPCR analysis; type: cell-based; settings: A-375; method in brief: as §1
# [8] = target: T2, Zinc finger protein GLI1 (Homo sapiens); assay: Inhibition of GLI1 transcriptional activity in human A375 cells assessed as downregulation of PTCH1 mRNA expression at 5 uM incubated for 48 hrs by qPCR analysis; type: cell-based; settings: A-375; method in brief: as §1
# [9] = target: T2, Zinc finger protein GLI1 (Homo sapiens); assay: Inhibition of GLI1 transcriptional activity in human A375 cells assessed as downregulation of GLI1 mRNA expression at 5 uM incubated for 48 hrs by qPCR analysis; type: cell-based; settings: A-375; method in brief: as §1
# [10] = target: T2, Zinc finger protein GLI1 (Homo sapiens); assay: Inhibition of GLI1 transcriptional activity in human A375 cells assessed as downregulation of HIP1 mRNA expression at 5 uM incubated for 48 hrs by qPCR analysis; type: cell-based; settings: A-375; method in brief: as §1
# [11] = system: A-375; assay: Antiproliferative activity against human A375 cells transfected with lentivrus-encoding shRNA against GLI1 assessed as reduction in cell viability incubated for 72 hrs by trypan blue or crystal violet staining based assay; type: functional
# Method in brief: (§2)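 A375 melanoma cells transduced with control lentivirus (LV-c), LV-shGLI1 or LV-shGLI2, with knockdown checked by Western blot (HSP90 loading control). Cells treated with DMSO or compound at the indicated doses for 72 h, then viability read. Values are mean ± SD of at least three independent experiments.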
# [12] = system: A-375; assay: Antiproliferative activity against human A375 cells transfected with lentivrus-encoding shRNA against GLI2 assessed as reduction in cell viability incubated for 72 hrs by trypan blue or crystal violet staining based assay; type: functional; method in brief: as §2
# [13] = Homo sapiens, Daoy, 72 h, read-out: IC50
# [14] = Homo sapiens, A-375, 72 h, read-out: IC50
SMILES,inhibition [1] [%],inhibition [2],"IC50 [3, 13] [nM]","IC50 [4, 14] [nM]",further results
CCOC(=O)c1c(-c2ccccc2)csc1NC(NC(=O)c1ccco1)C(Cl)(Cl)Cl (centres undefined),51,Active,4300,2700,
CCOC(=O)c1c(-c2ccccc2)csc1NC(NC(=O)c1ccccc1)C(Cl)(Cl)Cl (centres undefined),40,Active,900,12000,Activity [5]: Non-Toxic; inhibition [6]: Active; inhibition [7]: Active; inhibition [8]: Active; inhibition [9]: Active; inhibition [10]: Active
COc1c(O)cc2oc3cc(O)c(CC=C(C)C)c(O)c3c(=O)c2c1CC=C(C)C [MANGOSTIN],43,Active,1900,2700,
CCOC(=O)c1c(-c2ccccc2)csc1NC(NC(=O)c1ccccc1C)C(Cl)(Cl)Cl (centres undefined),,inactive,,,IC50 ([3]; daoy): Not Active; IC50 ([4]; a-375): Not Active
COc1cc(OC)c2c(=O)c(-c3ccc(OCC=C(C)C)c(OCC=C(C)C)c3)coc2c1,46,Active,130,400,Activity [11]: inactive; Activity [12]: inactive; inhibition [6]: Active; inhibition [7]: Active; inhibition [8]: Active; inhibition [9]: Active; inhibition [10]: Active
CCOC(=O)c1c(-c2ccccc2)csc1NC(NC(=O)c1cccc(Cl)c1)C(Cl)(Cl)Cl (centres undefined),81,Active,5500,6100,
CCOC(=O)c1c(-c2ccccc2)csc1NC(NC(C)=O)C(Cl)(Cl)Cl (centres undefined),38,inactive,2800,5100,
CCOC(=O)c1c(-c2ccccc2)csc1NC(NC(=O)c1cccc(C)c1)C(Cl)(Cl)Cl (centres undefined),,inactive,,,IC50 ([3]; daoy): Not Active; IC50 ([4]; a-375): Not Active
CC1(C)CC(NC(=O)c2cnn3c(C(F)F)cc(C4CC4)nc23)c2ccccc2O1 (centres undefined),40,Active,2300,2200,Activity [5]: Non-Toxic; inhibition [6]: Active; inhibition [7]: Active; inhibition [8]: Active; inhibition [9]: Active; inhibition [10]: Active
O=C(c1cnn2c(C(F)F)cc(C3CC3)nc12)N(Cc1ccccc1)Cc1ccccc1,,inactive,,,
O=C(NC1CCCc2ccccc21)c1cnn2c(C(F)F)cc(C3CC3)nc12 (centres undefined),54,Active,7500,5000,
O=C(NC1CCCc2ccccc21)c1cnn2c(C(F)(F)F)cc(-c3cccs3)nc12 (centres undefined),49,Active,4400,1200,Activity [11]: inactive; Activity [12]: inactive; Activity [5]: Non-Toxic; inhibition [6]: Active; inhibition [7]: Active; inhibition [8]: Active; inhibition [9]: Active; inhibition [10]: Active
CCOC(=O)c1c(-c2ccccc2)csc1NC(NC(=O)c1ccc([N+](=O)[O-])cc1)C(Cl)(Cl)Cl (centres undefined),74,Active,3100,5200,
O=C(NC1CCCc2ccccc21)c1cnn2c(C(F)(F)F)cc(-c3ccco3)nc12 (centres undefined),66,Active,5700,600,
O=C(NCc1ccc2c(c1)OCO2)c1cnn2c(C(F)F)cc(C3CC3)nc12,,inactive,,,
CCOC(=O)c1c(-c2ccccc2)csc1NC(NC(=O)c1cccc2ccccc12)C(Cl)(Cl)Cl (centres undefined),7,inactive,,,IC50 ([3]; daoy): Not Active; IC50 ([4]; a-375): Not Active
O=C(NC1CCOc2ccccc21)c1cnn2c(C(F)F)cc(C3CC3)nc12 (centres undefined),,inactive,,,IC50 ([3]; daoy): Not Active; IC50 ([4]; a-375): Not Active
O=C(NC1CCCCC1)c1cnn2c(C(F)F)cc(C3CC3)nc12,,inactive,,,
CCOC(=O)c1c(-c2ccccc2)csc1NC(NC(=O)c1ccc(C)cc1)C(Cl)(Cl)Cl (centres undefined),,inactive,,,IC50 ([3]; daoy): Not Active; IC50 ([4]; a-375): Not Active
CCOC(=O)c1c(-c2ccccc2)csc1NC(NC(=O)c1ccc(Br)cc1)C(Cl)(Cl)Cl (centres undefined),78,Active,3400,2000,
Cc1cc(C(F)F)n2ncc(C(=O)NC3CC(C)(C)Oc4ccccc43)c2n1 (centres undefined),0,inactive,,,IC50 ([3]; daoy): Not Active; IC50 ([4]; a-375): Not Active
O=C(NCCc1ccccc1)c1cnn2c(C(F)F)cc(C3CC3)nc12,,inactive,,,
